Measurements from ChEMBL document CHEMBL4368905, “5,6,7,8-Tetrahydro-1,6-naphthyridine Derivatives as Potent HIV-1-Integrase-Allosteric-Site Inhibitors” (J Med Chem, 2019).

Columns and labels:
[1] = system: Human immunodeficiency virus 1; test: Antiviral activity against wild type HIV-1 NL4-3 infected in human MT2 cells after 5 days by dual luciferase reporter gene assay; format: functional, organism-based; conditions: Human immunodeficiency virus 1, NL4-3, MT2, 120 h
Procedure, shortened: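 HIV-1 NL4-3 replication (viral outgrowth) in MT-2 cells. EC50 from multiple replicates.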

[2] = Cytotoxicity against human MT2 cells assessed as reduction in cell viability after 4 days by XTT assay; format: cell-based
Procedure, shortened: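 Cytotoxicity in MT-2 cells, test compound up to a maximal concentration of 40 μM.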

[3] = Displacement of [3H]-2-tert-butoxy-2-(2-methyl-4-p-tolylquinolin-3-yl)acetic acid from LEDGF/p75 binding site of HIV1 integrase preincubated with radioligand for 1 hr followed by compound addition and measured after 1 hr by microbeta counting assay; parameters: species or system Human immunodeficiency virus 1
Procedure, shortened: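 Displacement of tritiated ligand from the LEDGF/p75 binding site on integrase. IC50 from a single replicate.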

[4] = Clearance in rat at 1 mg/kg, iv or 5 mg/kg, po by LC-MS/MS analysis; format: ADME, organism-based; conditions: in vivo
Procedure, shortened: (§1)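 Rats dosed 1 mg/kg IV and 5 mg/kg PO. Clearance, Vss and oral bioavailability derived from these profiles.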

[5] = Volume of distribution at steady state in rat at 1 mg/kg, iv or 5 mg/kg, po by LC-MS/MS analysis; format: ADME, organism-based; conditions: in vivo, read-out: Vdss; procedure, shortened: as §1
[6] = system: Human immunodeficiency virus 1; test: Antiviral activity against HIV-1 NL4-3 harboring integrase T124A mutant infected in human MT2 cells after 5 days by dual luciferase reporter gene assay; format: functional, organism-based; conditions: Human immunodeficiency virus 1, NL4-3, MT2, 120 h
Procedure, shortened: (§2)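 NL4-3 HIV-1 carrying integrase substitutions engineered into the pol gene. The assay measures inhibition of viral outgrowth in MT-2 cell culture, and the value is reported as EC50.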

[7] = system: Human immunodeficiency virus 1; test: Antiviral activity against HIV-1 NL4-3 harboring integrase T125A mutant infected in human MT2 cells after 5 days by dual luciferase reporter gene assay; format: functional, organism-based; conditions: Human immunodeficiency virus 1, NL4-3, MT2, 120 h; procedure, shortened: as §2
[8] = system: Human immunodeficiency virus 1; test: Antiviral activity against HIV-1 NL4-3 harboring integrase T124A/T125A double mutant infected in human MT2 cells after 5 days by dual luciferase reporter gene assay; format: functional, organism-based; conditions: Human immunodeficiency virus 1, NL4-3, MT2, 120 h; procedure, shortened: as §2
[9] = system: Human immunodeficiency virus 1; test: Antiviral activity against HIV-1 NL4-3 harboring integrase T124N mutant infected in human MT2 cells after 5 days by dual luciferase reporter gene assay; format: functional, organism-based; conditions: Human immunodeficiency virus 1, NL4-3, MT2, 120 h; procedure, shortened: as §2
[10] = system: Human immunodeficiency virus 1; test: Antiviral activity against HIV-1 NL4-3 harboring integrase T124A/T125N double mutant infected in human MT2 cells after 5 days by dual luciferase reporter gene assay; format: functional, organism-based; conditions: Human immunodeficiency virus 1, NL4-3, MT2, 120 h; procedure, shortened: as §2
[11] = Oral bioavailability in rat at 5 mg/kg by LC-MS/MS analysis; format: ADME, organism-based; conditions: in vivo; procedure, shortened: as §1
[12] = Metabolic stability in rat liver microsomes assessed as parent compound remaining at 0.5 uM after 10 mins in presence of NADPH by LC-MS/MS analysis; format: ADME, Microsome; conditions: read-out: Stability
Procedure, shortened: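 Rat liver microsomes, compound at 0.5 μM, incubated 10 minutes. Read-out is percent of parent remaining.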

SMILES | EC50 [1] | CC50 at 96 h [2] | IC50 [3] | clearance [4] | Vd [5] | further results
Cc1ccc(-c2c(C(OC(C)(C)C)C(=O)O)c(C)nc3ccccc23)cc1 (stereo not drawn) | 150 nM | > 40000 nM | – | – | – | –
Cc1ccc(CCCN2CCc3nc(C)c([C@H](OC(C)(C)C)C(=O)O)c(-c4cc(F)c5c(c4C)CCCO5)c3C2)cc1F | 1 nM | > 40000 nM | 11 nM | – | – | –
Cc1ccc(-c2c3c(nc(C)c2C(OC(C)(C)C)C(=O)O)CCN(c2cccc(-c4ccccc4)c2)C3)cc1 (stereo not drawn) | 280 nM | > 40000 nM | 430 nM | – | – | –
Cc1nc2c(c(-c3cc(F)c4c(c3C)CCCO4)c1[C@H](OC(C)(C)C)C(=O)O)CN(CCCc1ccccc1F)CC2 | 1 nM | > 40000 nM | 8 nM | – | – | –
Cc1ccc(-c2c3c(nc(C)c2[C@H](OC(C)(C)C)C(=O)O)CCN(C(=O)CCc2ccccc2)C3)cc1 | 340 nM | > 40000 nM | 760 nM | 163 mL/min/kg | 2 L/kg | –
Cc1ccc(-c2c3c(nc(C)c2[C@H](OC(C)(C)C)C(=O)O)CCN(C(=O)NCc2ccccc2)C3)cc1 | 500 nM | > 40000 nM | 310 nM | – | – | –
Cc1ccc(-c2c3c(nc(C)c2[C@H](OC(C)(C)C)C(=O)O)CCN(CCCc2ccccc2)C3)cc1 | 10 nM | > 40000 nM | 70 nM | 171 mL/min/kg | 16 L/kg | EC50 [6]: 17 nM; EC50 [7]: 21 nM; EC50 [8]: 34 nM; EC50 [9]: 20 nM; EC50 [10]: 31 nM
Cc1ccc(-c2c3c(nc(C)c2[C@H](OC(C)(C)C)C(=O)O)CCN(c2ccc(-c4ccccc4)cc2)C3)cc1 | 320 nM | > 40000 nM | 220 nM | – | – | –
Cc1ccc(-c2c3c(nc(C)c2[C@H](OC(C)(C)C)C(=O)O)CCN(Cc2ccccc2)C3)cc1 | 300 nM | > 40000 nM | 830 nM | 21 mL/min/kg | 7 L/kg | bioavailability [11]: 35%
Cc1ccccc1CCCN1CCc2nc(C)c([C@H](OC(C)(C)C)C(=O)O)c(-c3cc(F)c4c(c3C)CCCO4)c2C1 | 2 nM | > 40000 nM | 19 nM | – | – | –
CC(=O)N1CCc2nc(C)c(C(OC(C)(C)C)C(=O)O)c(-c3ccc(C)cc3)c2C1 (stereo not drawn) | 1900 nM | > 40000 nM | 17000 nM | – | – | –
Cc1ccc(-c2c3c(nc(C)c2[C@H](OC(C)(C)C)C(=O)O)CCN(CCOc2ccccc2)C3)cc1 | 200 nM | > 40000 nM | 170 nM | – | – | –
Cc1ccc(-c2c3c(nc(C)c2C(OC(C)(C)C)C(=O)O)CCN(Cc2ccccc2-c2ccccc2)C3)cc1 (stereo not drawn) | 70 nM | > 40000 nM | 80 nM | 24 mL/min/kg | 9 L/kg | bioavailability [11]: 25%
Cc1ccc(-c2c3c(nc(C)c2C(OC(C)(C)C)C(=O)O)CCN(CCCC2CCCC2)C3)cc1 (stereo not drawn) | 39 nM | > 40000 nM | 240 nM | 152 mL/min/kg | 66 L/kg | bioavailability [11]: 32%
Cc1ccc(-c2c3c(nc(C)c2[C@H](OC(C)(C)C)C(=O)O)CCN(C(=O)OCc2ccccc2)C3)cc1 | 230 nM | > 40000 nM | 140 nM | 118 mL/min/kg | 19 L/kg | bioavailability [11]: 71%
COC(=O)N1CCc2nc(C)c(C(OC(C)(C)C)C(=O)O)c(-c3ccc(C)cc3)c2C1 (stereo not drawn) | 1600 nM | > 40000 nM | 4200 nM | – | – | –
Cc1nc2c(c(-c3cc(F)c4c(c3C)CCCO4)c1[C@H](OC(C)(C)C)C(=O)O)CN(CCCc1ccccc1)CC2 | 4 nM | > 40000 nM | 16 nM | 82 mL/min/kg | 6 L/kg | EC50 [7]: 7 nM; EC50 [8]: 6 nM; EC50 [9]: 6 nM; remaining at 10 min, 0.5 µM [12]: 78%; bioavailability [11]: 10%
CCCCCN1CCc2nc(C)c(C(OC(C)(C)C)C(=O)O)c(-c3ccc(C)cc3)c2C1 (stereo not drawn) | 210 nM | > 40000 nM | 1100 nM | – | – | –
Cc1ccc(-c2c3c(nc(C)c2[C@H](OC(C)(C)C)C(=O)O)CCN(CCc2ccccc2)C3)cc1 | 240 nM | > 40000 nM | 850 nM | – | – | –
Cc1ccc(-c2c3c(nc(C)c2[C@H](OC(C)(C)C)C(=O)O)CCN(C/C=C/c2ccccc2)C3)cc1 | 120 nM | > 40000 nM | 160 nM | – | – | –
Cc1ccc(-c2c3c(nc(C)c2C(OC(C)(C)C)C(=O)O)CCN(C)C3)cc1 (stereo not drawn) | 2100 nM | > 40000 nM | 5800 nM | – | – | –
Cc1ccc(-c2c3c(nc(C)c2C(OC(C)(C)C)C(=O)O)CCN(S(C)(=O)=O)C3)cc1 (stereo not drawn) | 2600 nM | > 40000 nM | 2200 nM | – | – | –
Cc1cccc(CCCN2CCc3nc(C)c([C@H](OC(C)(C)C)C(=O)O)c(-c4cc(F)c5c(c4C)CCCO5)c3C2)c1 | 2 nM | > 40000 nM | 29 nM | – | – | –
Cc1nc2c(c(-c3cc(F)c4c(c3C)CCCO4)c1[C@H](OC(C)(C)C)C(=O)O)CN(CCCc1cccc(F)c1)CC2 | 4 nM | > 40000 nM | 44 nM | – | – | –
Cc1ccc(-c2c3c(nc(C)c2[C@H](OC(C)(C)C)C(=O)O)CCN(c2ccccc2)C3)cc1 | 470 nM | > 40000 nM | 230 nM | 24 mL/min/kg | 3 L/kg | –
Cc1nc2c(c(-c3cc(F)c4c(c3C)CCCO4)c1[C@H](OC(C)(C)C)C(=O)O)CN(CCCc1ccc(F)cc1)CC2 | 4 nM | > 40000 nM | 15 nM | 92 mL/min/kg | 1 L/kg | remaining at 10 min, 0.5 µM [12]: 78%; bioavailability [11]: 10%
Cc1ccc(CCCN2CCc3nc(C)c([C@H](OC(C)(C)C)C(=O)O)c(-c4cc(F)c5c(c4C)CCCO5)c3C2)cc1 | 2 nM | > 40000 nM | 12 nM | – | – | –
Cc1nc2c(c(-c3cc(F)c4c(c3C)CCCO4)c1[C@H](OC(C)(C)C)C(=O)O)CN(CC1CC1c1ccccc1)CC2 (mixture of isomers) | 5 nM | > 40000 nM | 24 nM | – | – | –
Cc1nc2c(c(-c3cc(F)c4c(c3C)CCCO4)c1[C@H](OC(C)(C)C)C(=O)O)CN(CCCc1ccncc1)CC2 (single isomer, unassigned; atropisomer) | 58 nM | > 40000 nM | 40 nM | – | – | –
Cc1nc2ccccc2c(-c2ccc3c4c(ccnc24)CCO3)c1[C@H](OC(C)(C)C)C(=O)O [BI-224436] | 52 nM | > 40000 nM | 71 nM | – | – | –
